# From ChEMBL document CHEMBL1156864, “Boron-containing phenoxyacetanilide derivatives as hypoxia-inducible factor (HIF)-1alpha inhibitors” (Bioorg Med Chem Lett, 2010)
# Tests used:
# [1] = molecular target: Hypoxia-inducible factor 1-alpha (Homo sapiens, UniProt Q16665); test: Inhibition of hypoxia-induced HIF1alpha activation in human HeLa cells after 12 hrs by HRE-luciferase reporter gene assay; format: cell-based
# How it was run: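 HeLa cells stably carrying HRE(×5)-luciferase reporter, incubated 12 h with or without drug under hypoxic conditions. Supernatant removed, then luciferase assay. IC50 is concentration halving relative light units, read from semi-logarithmic dose–response plots; mean ± SD of triplicates.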
# HeLa = test: Growth inhibition of human HeLa cells after 48 hrs by MTT assay; format: functional
# How it was run: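 HeLa cells exposed 48 h under normoxia to 100 nM–100 μM compound; viable cells measured by MTT. GI50 read from semi-logarithmic dose–response plots; mean ± SD of triplicate samples.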
# Chain of Hypoxia-inducible factor 1-alpha (Q16665 whole entry): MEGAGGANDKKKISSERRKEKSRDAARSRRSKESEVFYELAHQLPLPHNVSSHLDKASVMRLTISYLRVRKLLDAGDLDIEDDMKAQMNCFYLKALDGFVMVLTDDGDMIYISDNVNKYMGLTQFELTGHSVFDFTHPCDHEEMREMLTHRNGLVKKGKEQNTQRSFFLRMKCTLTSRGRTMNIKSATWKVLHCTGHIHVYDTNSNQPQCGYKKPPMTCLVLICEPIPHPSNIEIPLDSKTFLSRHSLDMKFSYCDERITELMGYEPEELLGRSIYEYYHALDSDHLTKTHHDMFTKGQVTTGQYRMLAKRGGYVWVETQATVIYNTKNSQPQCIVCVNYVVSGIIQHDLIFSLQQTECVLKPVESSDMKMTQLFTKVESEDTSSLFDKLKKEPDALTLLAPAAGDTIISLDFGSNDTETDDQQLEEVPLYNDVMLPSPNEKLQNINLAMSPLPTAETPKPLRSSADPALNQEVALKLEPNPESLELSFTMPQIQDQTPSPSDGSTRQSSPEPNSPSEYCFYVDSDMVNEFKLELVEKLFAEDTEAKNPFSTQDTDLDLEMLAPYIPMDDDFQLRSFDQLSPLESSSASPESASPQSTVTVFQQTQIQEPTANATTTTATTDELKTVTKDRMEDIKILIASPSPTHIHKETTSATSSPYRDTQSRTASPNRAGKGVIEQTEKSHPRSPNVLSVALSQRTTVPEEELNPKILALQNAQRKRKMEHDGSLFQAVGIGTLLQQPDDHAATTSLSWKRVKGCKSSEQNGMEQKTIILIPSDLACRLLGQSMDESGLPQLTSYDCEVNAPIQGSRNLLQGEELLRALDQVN
Compound,IC50 [1] [µM],GI50 (HeLa) [µM]
CC(C)(C)c1ccc(OCC(=O)Nc2cc(B(O)O)ccc2O)cc1,40.3,21.3
O=C(COc1ccc(C23CC4CC(CC(C4)C2)C3)cc1)Nc1cc(C(=O)O)ccc1O,3.1,51.6
Cc1ccc(OCC(=O)Nc2cc(B(O)O)ccc2O)cc1,> 100,25.7
CCc1ccc(OCC(=O)Nc2cc(B(O)O)ccc2O)cc1,> 100,14.9
CC1(C)OB(c2ccc(O)c(NC(=O)COc3ccc(C45CC6CC(CC(C6)C4)C5)cc3)c2)OC1(C)C,3.1,16
CC(C)(C)c1ccc(OCC(=O)Nc2cc(B3OC(C)(C)C(C)(C)O3)ccc2O)cc1,35.3,12.1
O=C(COc1ccc(C23CC4CC(CC(C4)C2)C3)cc1)Nc1cc(B(O)O)ccc1O,4.6,15.2
O=C(COc1ccc(-c2ccccc2)cc1)Nc1cc(B(O)O)ccc1O,> 100,85.9
CCc1ccc(OCC(=O)Nc2cc(B3OC(C)(C)C(C)(C)O3)ccc2O)cc1,91.8,8.6
Cc1ccc(OCC(=O)Nc2cc(B3OC(C)(C)C(C)(C)O3)ccc2O)cc1,90.6,17.7
CC1(C)OB(c2ccc(O)c(NC(=O)COc3ccc(-c4ccccc4)cc3)c2)OC1(C)C,> 100,5.8
CC1(C)OB(c2ccc(O)c(NC(=O)COc3ccc(C4CCCCC4)cc3)c2)OC1(C)C,70.4,13.4
O=C(COc1ccc(C2CCCCC2)cc1)Nc1cc(B(O)O)ccc1O,84.8,29.2
